ChEMBL document CHEMBL1148222, “Chemical constituents of Glycosmis arborea: three new carbazole alkaloids and their biological activity” (J Nat Prod, 2004)

Experiments:
Type in all cases: cell-based
Raji [1] = test: Cytotoxicity against human Raji cells at 0.32 […] after 48 hrs by trypan blue staining method
How it was run: (§1)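 Raji cells grown to 10^6 cells/mL, then resuspended in RPMI 1640 with 10% FCS. Medium held 4 mM n-butyric acid, 32 pmol TPA (20 ng/mL in DMSO) and test compound in DMSO. Culture ran 48 h at 37 °C. Viable cells were counted by hemocytometer with Trypan Blue exclusion. At least 60% survival is required for a valid EBV-EA reading.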

Raji [2] = test: Cytotoxicity against human Raji cells at 3.2 […] after 48 hrs by trypan blue staining method; how it was run: as §1
Raji [3] = test: Inhibition of TPA-induced EBV-early antigen activation in human Raji cells at 3.2 […] after 48 hrs relative to control; set-up: scale not given: the % may be the effect or the level left; settings: human gammaherpesvirus 4
How it was run: (§2)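 Raji cells at 10^6 cells/mL were resuspended in RPMI 1640 with 10% FCS. Induction used 4 mM n-butyric acid plus 32 pmol TPA (20 ng/mL), with test compound in DMSO at mol ratios of 10–1000 to TPA. Cells were held 48 h at 37 °C. EA-positive cells were counted blind, at least 500 cells per assay, and expressed as % of the TPA-only control (100%) ± SD.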

Raji [4] = test: Cytotoxicity against human Raji cells at 16 […] after 48 hrs by trypan blue staining method; how it was run: as §1
Raji [5] = test: Inhibition of TPA-induced EBV-early antigen activation in human Raji cells at 32 […] after 48 hrs relative to control; set-up: scale not given: the % may be the effect or the level left; settings: human gammaherpesvirus 4; how it was run: as §2
Raji [6] = test: Inhibition of TPA-induced EBV-early antigen activation in human Raji cells at 16 […] after 48 hrs relative to control; set-up: scale not given: the % may be the effect or the level left; settings: human gammaherpesvirus 4; how it was run: as §2
Raji [7] = test: Inhibition of TPA-induced EBV-early antigen activation in human Raji cells at 0.32 […] after 48 hrs relative to control; set-up: scale not given: the % may be the effect or the level left; settings: human gammaherpesvirus 4; how it was run: as §2
Raji [8] = test: Cytotoxicity against human Raji cells at 32 […] after 48 hrs by trypan blue staining method; how it was run: as §1

In the case of `Cc1cc2c(cc1O)[nH]c1ccc3c(c12)C=CC(C)(C)O3` [GLYCOBORININE], the Activity (Raji [1]) was over 80%, the Activity (Raji [2]) was over 80% and the Activity (Raji [3]) was 73.7%. The Activity (Raji [4]) was over 80%, the Activity (Raji [5]) was 17.4% and the Activity (Raji [6]) was 49.1%. The Activity (Raji [7]) was 100% and the Activity (Raji [8]) was 60%.
For `COc1cc2c(c(O)c1OC)c(=O)c1ccccc1n2C` [ARBORININE], the Activity (Raji [1]) was over 80%, the Activity (Raji [2]) was over 80% and the Activity (Raji [3]) was 74.3%. The Activity (Raji [4]) was over 80%, the Activity (Raji [5]) was 2.7% and the Activity (Raji [6]) was 39.6%. For the same compound, the Activity (Raji [7]) was 95.6% and the Activity (Raji [8]) was 60%.
For `COc1cccc2c(=O)c3ccoc3n(C)c12`, the Activity (Raji [1]) was over 80%, the Activity (Raji [2]) was over 80% and the Activity (Raji [3]) was 79.5%. For the same compound, the Activity (Raji [4]) was over 80%, the Activity (Raji [5]) was 19.9% and the Activity (Raji [6]) was 40.5%. For the same compound, the Activity (Raji [7]) was 100% and the Activity (Raji [8]) was 60%.
`CC1=C(/C=C/C(C)=C/C=C/C(C)=C/C=C/C=C(C)/C=C/C=C(C)/C=C/C2=C(C)CCCC2(C)C)C(C)(C)CCC1` [BETA CAROTENE] showed an Activity (Raji [1]) of over 80%, an Activity (Raji [2]) of over 80% and an Activity (Raji [4]) of over 80%. The Activity (Raji [5]) was 9.1%, the Activity (Raji [7]) was 100% and the Activity (Raji [8]) was 60%.
`COc1c2ccoc2nc2c(OC)cccc12` [GAMMA-FAGARINE] gave an Activity (Raji [1]) of over 80%, an Activity (Raji [2]) of over 80% and an Activity (Raji [3]) of 77.7%. For the same compound, the Activity (Raji [4]) was over 80%, the Activity (Raji [5]) was 15.4% and the Activity (Raji [6]) was 38.2%. It also gave an Activity (Raji [7]) of 100% and an Activity (Raji [8]) of 60%.
Work on `COc1ccc2[nH]c3cc(OC)c(C)cc3c2c1` [GLYCOZOLIDINE] yielded an Activity (Raji [1]) of over 80%, an Activity (Raji [2]) of over 80% and an Activity (Raji [3]) of 76%. For the same compound, the Activity (Raji [4]) was over 80%, the Activity (Raji [5]) was 24.3% and the Activity (Raji [6]) was 51.3%. For the same compound, the Activity (Raji [7]) was 100% and the Activity (Raji [8]) was 60%.
Work on `CC(C)=CCc1c(O)ccc2[nH]c3cc(O)c(C)cc3c12` [GLYBOMINE C] yielded an Activity (Raji [1]) of over 80%, an Activity (Raji [2]) of over 80% and an Activity (Raji [3]) of 68.9%. For the same compound, the Activity (Raji [4]) was over 80%, the Activity (Raji [5]) was 13.4% and the Activity (Raji [6]) was 45.6%. It also gave an Activity (Raji [7]) of 94.6% and an Activity (Raji [8]) of 60%.
With `Cn1c2ccccc2c(=O)c2ccoc21` [ISODICTAMNINE] the Activity (Raji [1]) was over 80%, the Activity (Raji [2]) was over 80% and the Activity (Raji [3]) was 72.2%. For the same compound, the Activity (Raji [4]) was over 80%, the Activity (Raji [5]) was 18.4% and the Activity (Raji [6]) was 40.3%. It also gave an Activity (Raji [7]) of 100% and an Activity (Raji [8]) of 60%.
Compound `Cn1c(Cc2ccccc2)nc(=O)c2ccccc21` [ARBORINE] has an Activity (Raji [1]) of over 80%, an Activity (Raji [2]) of over 80% and an Activity (Raji [3]) of 75.6%. It also gave an Activity (Raji [4]) of over 80%, an Activity (Raji [5]) of 12.7% and an Activity (Raji [6]) of 40.4%. For the same compound, the Activity (Raji [7]) was 100% and the Activity (Raji [8]) was 60%.
For `COc1ccc2[nH]c3cc(O)c(C)cc3c2c1CC=C(C)C` [GLYBOMINE B], the Activity (Raji [1]) was over 80%, the Activity (Raji [2]) was over 80% and the Activity (Raji [3]) was 68.7%. It also gave an Activity (Raji [4]) of over 80%, an Activity (Raji [5]) of 15.3% and an Activity (Raji [6]) of 46.7%. The Activity (Raji [7]) was 96.4% and the Activity (Raji [8]) was 60%.
